The test system of assay [1] is Mus musculus. Put plainly: Anxiolytic-like activity in Swiss albino mouse assessed as number of punished crossing at 10 mg/kg, ip after 60 mins by four-plate test (RVb = 3.8 +/- 0.2). The class given is functional. The conditions noted are these: route intraperitoneal.
Assay [2] concerns Mus musculus. Nature of the assay: Anxiolytic-like activity in Swiss albino mouse assessed as number of punished crossing at 20 mg/kg, ip after 60 mins by four-plate test (RVb = 3.8 +/- 0.2). The format is functional. The conditions noted are these: route intraperitoneal.
Assay [3] deals with T1, 5-hydroxytryptamine receptor 1A (Rattus norvegicus) (UniProt P19327).
T1 sequence (whole entry): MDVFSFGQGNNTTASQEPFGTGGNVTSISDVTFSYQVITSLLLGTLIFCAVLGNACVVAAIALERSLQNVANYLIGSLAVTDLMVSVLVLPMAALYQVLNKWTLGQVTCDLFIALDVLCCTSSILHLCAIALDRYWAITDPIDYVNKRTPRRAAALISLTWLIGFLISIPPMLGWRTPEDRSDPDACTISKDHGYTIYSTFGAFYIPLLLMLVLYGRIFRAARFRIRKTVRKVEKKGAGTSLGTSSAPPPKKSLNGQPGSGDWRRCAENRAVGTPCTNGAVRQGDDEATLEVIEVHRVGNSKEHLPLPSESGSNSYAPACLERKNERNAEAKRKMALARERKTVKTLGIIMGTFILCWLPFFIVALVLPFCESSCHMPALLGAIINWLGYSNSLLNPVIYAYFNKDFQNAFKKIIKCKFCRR
Put plainly: Antagonist activity at presynaptic 5HT1A receptor in rat brain cerebral cortex at 20 ug/ml. The format is functional, tissue-based. The conditions noted are these: filed as antagonist.

Assay [4] concerns Mus musculus. Put plainly: Anxiolytic-like activity in Swiss albino mouse assessed as number of punished crossing at 30 mg/kg, ip after 60 mins by four-plate test (RVb = 3.8 +/- 0.2). The format is functional. The conditions noted are these: route intraperitoneal.
Assay [5] addresses T2, 5-hydroxytryptamine receptor 1A (Rattus norvegicus, UniProt P19327).
T2 sequence (P19327 whole entry): T1 sequence (whole entry)
Put plainly: Displacement of [3H]8OH-DPAT from 5HT1A in rat brain cerebral cortex. The format is tissue-based. The essentials:
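Rat cerebral cortex membranes (9 mg wet weight) in 50 mM Tris-HCl pH 7.7 with pargyline, CaCl2 and 0.1% ascorbic acid. Incubated 15 min at 37 °C with 1 nM [3H]-8-OH-DPAT and compound at 10^-10–10^-4 M. Nonspecific binding defined with serotonin. GF/B filtration and scintillation counting, in duplicate, with iterative curve fitting.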

Assay [6] deals with 5-hydroxytryptamine receptor 2A (Rattus norvegicus, UniProt P14842). Put plainly: Displacement of [3H]ketanserin from 5HT2A in rat brain cerebral cortex. The format is tissue-based. In outline:
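Rat cerebral cortex membranes in 50 mM Tris-HCl pH 7.7 were incubated 20 min at 37 °C with 0.6 nM [3H]-ketanserin and compound at 10^-10–10^-4 M. Mianserin served as displacer. Filtration through GF/B, scintillation counting, in duplicate, with iterative curve fitting.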
A general note: In a radioligand displacement assay an active substance lowers the binding of a labelled ligand.

Assay [7] addresses T1, 5-hydroxytryptamine receptor 1A (Rattus norvegicus). Nature of the assay: Antagonist activity at postsynaptic 5HT1A receptor in rat brain cerebral cortex at 20 ug/ml. Conditions: filed as antagonist. The format is functional, tissue-based.
The target of another assay is D(2) dopamine receptor (Rattus norvegicus, UniProt P61169). Nature of the assay: Displacement of [3H]spiperone from dopamine D2 receptor in rat brain striatum.
Assay [8] has as its target 5-hydroxytryptamine receptor 2A (Rattus norvegicus) (UniProt P14842). Nature of the assay: Antagonist activity at postsynaptic 5HT2A receptor in rat brain cerebral cortex at 20 ug/ml. The format is functional, tissue-based. The conditions noted are these: filed as antagonist.
The target of assay [9] is T1, 5-hydroxytryptamine receptor 1A (Rattus norvegicus). Nature of the assay: Agonist activity at presynaptic 5HT1A receptor in rat brain cerebral cortex at 20 ug/ml. The class given is functional, tissue-based. Conditions: filed as agonist.
Assay [10] relates to Mus musculus. Nature of the assay: Antidepressant-like activity in Swiss mouse assessed as immobilization time at 5 mg/kg, ip after 30 mins by forced swim test (RVb = 181.4 +/- 4.9 s). The class given is functional. Conditions: route intraperitoneal.
The test system of assay [11] is Mus musculus. Nature of the assay: […] in Swiss albino mouse assessed as number of […] crossing of the light beam during 30 mins at 10 mg/kg, ip measured after 30 mins postdose […] (RVb = 249.2 +/- 21). The format is functional. Conditions: route intraperitoneal.
Assay [12] concerns Mus musculus. Put plainly: Antidepressant-like activity in Swiss mouse assessed as immobilization time at 10 mg/kg, ip after 30 mins by forced swim test (RVb = 181.4 +/- 4.9 s). The format is functional. The conditions noted are these: route intraperitoneal.
For assay [13], the system named is Mus musculus. Nature of the assay: Anxiolytic-like activity in Swiss albino mouse assessed as number of punished crossing at 5 mg/kg, ip after 30 mins by four-plate test (RVb = 3.8 +/- 0.2). The conditions noted are these: route intraperitoneal.
The subject of assay [14] is Mus musculus. Nature of the assay: […] in Swiss albino mouse assessed as number of […] crossing of the light beam during 30 mins at 20 mg/kg, ip measured after 30 mins postdose […] (RVb = 249.2 +/- 21). The class given is functional. Conditions: route intraperitoneal.
Assay [15] has as its system Mus musculus. Put plainly: […] in Swiss albino mouse assessed as number of […] crossing of the light beam during 6 mins at 20 mg/kg, ip measured after 30 mins postdose […] (RVb = 107.1 +/- 8.5). The conditions noted are these: route intraperitoneal. The class given is functional.
Assay [16] relates to Mus musculus. Nature of the assay: Anxiolytic-like activity in Swiss albino mouse assessed as number of punished crossing of the light beam during 6 mins at 10 mg/kg, ip measured after 30 mins postdose (RVb = 107.1 +/- 8.5). The conditions noted are these: route intraperitoneal.
Assay [17] concerns the target T1, 5-hydroxytryptamine receptor 1A (Rattus norvegicus). Nature of the assay: Agonist activity at postsynaptic 5HT1A receptor in rat brain cerebral cortex at 20 ug/ml. The format is functional, tissue-based.
Assay [18] concerns Mus musculus. Put plainly: Antidepressant-like activity in Swiss mouse assessed as immobilization time at 20 mg/kg, ip after 30 mins by forced swim test (RVb = 181.4 +/- 4.9 s). The format is functional. The conditions noted are these: route intraperitoneal.
Assay [19] has as its system Mus musculus. Nature of the assay: Anxiolytic-like activity in Swiss albino mouse assessed as number of punished crossing at 30 mg/kg, ip after 60 mins by four-plate test (RVb = 4.2 +/- 0.4). The format is functional. Conditions: route intraperitoneal.
The subject of assay [20] is Mus musculus. Nature of the assay: Anxiolytic-like activity in Swiss albino mouse assessed as number of punished crossing at 10 mg/kg, ip after 60 mins by four-plate test (RVb = 4.2 +/- 0.4). Conditions: route intraperitoneal. The class given is functional.
Assay [21] concerns Mus musculus. Nature of the assay: Anxiolytic-like activity in Swiss albino mouse assessed as number of punished crossing at 20 mg/kg, ip after 60 mins by four-plate test (RVb = 4.2 +/- 0.4). The class given is functional. Conditions: route intraperitoneal.
Assay [22] is described as follows: Agonist activity at presynaptic 5HT1A receptor in brain cerebral cortex at 20 ug/ml.
In assay [23] the test system is Mus musculus. Put plainly: Antidepressant-like activity in Swiss mouse assessed as immobilization time at 20 mg/kg, ip after 30 mins by forced swim test (RVb = 167.1 +/- 6.7 s). The format is functional. Conditions: route intraperitoneal.
The subject of assay [24] is Mus musculus. Nature of the assay: […] in Swiss albino mouse assessed as number of […] crossing of the light beam during 30 mins at 20 mg/kg, ip measured after 30 mins postdose […] (RVb = 210.7 +/- 17.7). The format is functional. Conditions: route intraperitoneal.
The subject of assay [25] is Mus musculus. Nature of the assay: Antidepressant-like activity in Swiss mouse assessed as immobilization time at 10 mg/kg, ip after 30 mins by forced swim test (RVb = 167.1 +/- 6.7 s). The class given is functional. Conditions: route intraperitoneal.
Assay [26] concerns Mus musculus. Nature of the assay: […] in Swiss albino mouse assessed as number of […] crossing of the light beam during 6 mins at 10 mg/kg, ip measured after 30 mins postdose […] (RVb = 94.8 +/- 4.1). The format is functional. Conditions: route intraperitoneal.
Assay [27] relates to Mus musculus. Nature of the assay: […] in Swiss albino mouse assessed as number of […] crossing of the light beam at 20 mg/kg, ip measured after 30 mins postdose […] (RVb = 94.8 +/- 4.1). Conditions: route intraperitoneal.
The subject of assay [28] is Mus musculus. Nature of the assay: […] in Swiss albino mouse assessed as number of […] crossing of the light beam during 30 mins at 10 mg/kg, ip measured after 30 mins postdose […] (RVb = 210.7 +/- 17.7). The class given is functional. The conditions noted are these: route intraperitoneal.

Structures are written as SMILES. Active and inactive are the calls of the source. The calls are words filed in the database; no cut-off is given here.

Sequence of D(2) dopamine receptor (P61169 whole entry): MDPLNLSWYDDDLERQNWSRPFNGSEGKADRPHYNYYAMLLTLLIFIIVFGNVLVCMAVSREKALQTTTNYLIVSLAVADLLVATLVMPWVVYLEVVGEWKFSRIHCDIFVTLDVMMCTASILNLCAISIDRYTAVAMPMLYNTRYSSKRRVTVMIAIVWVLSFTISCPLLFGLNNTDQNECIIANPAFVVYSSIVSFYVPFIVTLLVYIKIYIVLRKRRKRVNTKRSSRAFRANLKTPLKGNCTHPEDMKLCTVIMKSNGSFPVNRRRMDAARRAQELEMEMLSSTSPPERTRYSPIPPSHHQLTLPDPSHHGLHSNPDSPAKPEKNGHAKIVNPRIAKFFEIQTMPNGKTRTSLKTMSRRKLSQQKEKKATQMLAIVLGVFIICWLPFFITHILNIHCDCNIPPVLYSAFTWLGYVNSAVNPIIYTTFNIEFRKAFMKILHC
Sequence of 5-hydroxytryptamine receptor 2A (P14842 whole entry): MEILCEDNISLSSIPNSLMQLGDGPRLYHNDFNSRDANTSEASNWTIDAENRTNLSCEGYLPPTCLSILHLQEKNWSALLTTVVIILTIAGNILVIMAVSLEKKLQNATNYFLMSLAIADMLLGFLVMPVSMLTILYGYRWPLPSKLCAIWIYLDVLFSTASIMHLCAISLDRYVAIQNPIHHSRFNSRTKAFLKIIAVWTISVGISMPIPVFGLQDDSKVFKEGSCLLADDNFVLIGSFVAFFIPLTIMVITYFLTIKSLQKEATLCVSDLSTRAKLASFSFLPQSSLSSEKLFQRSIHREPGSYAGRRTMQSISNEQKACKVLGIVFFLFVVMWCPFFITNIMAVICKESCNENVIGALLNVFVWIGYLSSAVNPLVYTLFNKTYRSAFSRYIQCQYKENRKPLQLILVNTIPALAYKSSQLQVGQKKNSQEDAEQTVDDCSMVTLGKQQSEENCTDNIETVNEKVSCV
Sequence of 5-hydroxytryptamine receptor 2A (Rattus norvegicus) (P14842 whole entry): as above

In the case of `O=C1NC(c2ccccc2)(C2CC2)C(=O)N1CCCN1CCN(c2cccc(Cl)c2)CC1` (racemic), the Activity with Mus musculus [1] was 3.8; with Mus musculus [2] it was 3.9; in assay [3], “Antagonist”; in the assay with Mus musculus [4], 3.7; in assay [7], “Antagonist”. Besides, the Ki – broadly, the equilibrium dissociation constant of an inhibitor or competing ligand from its target – in assay [5] amounted to 0.013 µM; in assay [6], 0.078 µM.
As for `O=C1NC2(CCc3ccccc32)C(=O)N1CCCN1CCN(c2ccccc2)CC1` (racemic), the inhibition constant (Ki) on D(2) dopamine receptor came out at 15.6 µM; in [5] it was 0.098 µM; in assay [6] it was 0.03 µM. The Activity result in assay [8] was “Antagonist”.
`COc1ccccc1N1CCN(CCCN2C(=O)NC3(CCc4ccccc43)C2=O)CC1` (racemic): the Activity entry in [9] was “Agonist”; in assay [7] it was “Antagonist”. Besides, the Ki in [5] was determined as 0.049 µM; in assay [6] it was 0.653 µM.
With `O=C1NC2(CCCc3ccccc32)C(=O)N1CCCN1CCN(c2cccc(Cl)c2)CC1` (racemic), the inhibitory constant (Ki) turned out to be 1.8 µM on D(2) dopamine receptor, 0.35 µM in [5] and 0.035 µM in assay [6]. Moreover, the Activity entry in [8] was “Antagonist”.
On to `CC1(c2ccccc2)NC(=O)N(CCCN2CCN(c3ccccc3)CC2)C1=O` (racemic), for which the results for the Ki in assay [5] and in [6] were 0.457 µM and 0.069 µM, respectively.
Regarding `O=C1NC2(CCCc3ccccc32)C(=O)N1CCCN1CCN(c2ccccc2)CC1` (racemic), the results for the Ki (on D(2) dopamine receptor; in [5]; in assay [6]) were 0.675 µM, 0.088 µM and 0.025 µM, respectively. Moreover, in assay [8], the Activity result is “Antagonist”.
`COc1ccccc1N1CCN(CCCN2C(=O)NC3(CCCc4ccccc43)C2=O)CC1` (racemic): the Activity result in assay [9] is “Agonist”; in the assay with Mus musculus [1], 5.9; with Mus musculus [2] it was 4.4; in the assay on Mus musculus [11] it was 212.9; in the assay with Mus musculus [13] it was 3.9; in the assay with Mus musculus [14], 225.3. The Activity in the assay with Mus musculus [15] was 111.6; in the assay with Mus musculus [16], 110; in assay [17] (filed as agonist), “Agonist”. Also, the Time was 161.2 s in the assay on Mus musculus [10], 121.4 s in the assay with Mus musculus [12] and 103.1 s with Mus musculus [18]. The inhibition constant (Ki) in [5] amounted to 0.023 µM; in [6] it was 0.284 µM.
For the molecule `COc1ccccc1N1CCN(CCCN2C(=O)NC(C)(c3ccccc3)C2=O)CC1` (racemic), the Activity entry in [9] is “Agonist”. Also, the inhibitory constant (Ki) stood at 0.047 µM in assay [5] and 0.73 µM in assay [6]. Further, in assay [17], the outcome was inactive.
On to `O=C1NC2(CCc3ccccc32)C(=O)N1CCCN1CCN(c2cccc(Cl)c2)CC1` (racemic), for which the Activity result in [9] was “Agonist”; in the assay on Mus musculus [19] it was 4.2; in the assay on Mus musculus [20], 4; in assay [8], “Antagonist”; in assay [7], “Antagonist”; with Mus musculus [21], 4.2. Also, the Ki on D(2) dopamine receptor was 6.2 µM; in assay [5], 0.038 µM; in assay [6], 0.053 µM.
For `CC1(c2ccccc2)NC(=O)N(CCCN2CCN(c3cccc(Cl)c3)CC2)C1=O` (racemic), the result in [22] was inactive. The inhibition constant Ki is 3.9 µM on D(2) dopamine receptor, 0.029 µM in [5] and 0.312 µM in assay [6]. The Activity entry in [7] is “Antagonist”.
`O=C1NC(c2ccccc2)(C2CC2)C(=O)N1CCCN1CCN(c2ccccc2)CC1` (racemic): the outcome in assay [22] and in [17] was inactive. Also, the Ki was 0.067 µM in assay [5] and 0.1 µM in assay [6].
Turning to `COc1ccccc1N1CCN(CCCN2C(=O)NC(c3ccccc3)(C3CC3)C2=O)CC1` (racemic), the Activity entry in [9] was “Agonist”. The inhibition constant (Ki) in assay [5] stood at 0.011 µM; in assay [6] it was 0.71 µM. Further, the result in assay [17] was inactive.
With `CN(C)CCCN1c2ccccc2CCc2ccccc21` [IMIPRAMINE], the figures for the Time in the assay with Mus musculus [23] and with Mus musculus [25] were 107.8 s and 149.1 s, respectively. Further, the Activity worked out at 141.6 with Mus musculus [24], 94.4 with Mus musculus [26], 89.1 in the assay on Mus musculus [27] and 208.7 with Mus musculus [28].
